Reference: PubChem BioAssay
Records with an inconclusive call do not appear.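 How the source made its calls, unless noted: active means inhibition over a set limit, the all-compound mean plus 3 SD, in both replicate runs; inconclusive means over that limit in just one replicate run; inactive means at or under that limit in both runs.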

Assays:
[1] = OD615 S. cerevisiae growth inhibition, permissive medium, pilot counter-assay, permissive growth control for S. cerevisiae lifespan shortening project (AID 705;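 active means growth inhibition above 25% in both replicates, a cutoff set 3 SD above the mean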); conditions: OD615, 24 h, at 10 µM, hits give high values
In short: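 System: Engineered DeaD yeast | Buffer or medium: SC raffinose/galactose permissive medium | Doses: 10 µM single dose, 0.25% DMSO | Times: 24 h exposure, 30 °C | Measured by: OD615 turbidity read | Read-out: Yeast growth inhibition indicated by reduced 24 h OD615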

[2] = Restrictive medium S. cerevisiae growth inhibition, OD615, pilot screen of yeast lifespan reduction project, restrictive growth control (AID 706;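 active means growth inhibition above a set limit, 3 SD over mean compound inhibition, in both replicates, cut at about 43% in these data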;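 further: modified DeaD lifespan yeast strain shifted to restrictive glucose medium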); conditions: OD615, 48 h, at 10 µM, hits give high values
In short: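 Assay system: engineered S. cerevisiae DeaD strain; Buffer or medium: CSMM-D glucose medium; Dosing: 10 µM compound, 0.25% DMSO; Times: cell pre-growth 4 h, compound exposure 48 h, 30 °C; Detection: absorbance (optical density) measured at 615 nm.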

[3] = viability gain of MRP-1-high H69AR cells under doxorubicin, pilot screen, MRP-1 activator project, CellTiter-Glo, duplicate (AID 807;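 active means viability increase at or above a cutoff of the median across tested compounds plus 3 SD, cut at about 8.5% in these data, passing the limit was not always enough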;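 further: compound pretreatment 18-22 h then 72 h combined with doxorubicin; 0% = doxorubicin alone and 100% = vehicle without doxorubicin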); conditions: H69AR viability with doxorubicin, CellTiter-Glo luminescence; at 10 µM; hits give high values
[4] = growth suppression of beta-catenin knockout HCT116, pilot screen, human colon tumor cells (AID 823;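 active means cell viability at or below a set limit in both duplicate runs, the limit being the all-compound median minus 4 SD, cut at about 23% in these data, passing the limit was not always enough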;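 further: 0% = wells killed by 20 µM Hyamine and 100% = untreated DMSO cell wells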); conditions: CellTiter-Glo, 60 h, at 10 µM, hits give low values
[5] = growth suppression of PTEN-deleted HCT116, pilot screen, cell-based, HCT116 clonal line, CellTiter-Glo (AID 824;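 active means viability at or below 27.92% in each of two runs, the all-compound median minus 4 SD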;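 further: 0% = 20 µM Hyamine control and 100% = vehicle cell control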); conditions: 60 h, at 10 µM, hits give low values
[6] = inhibitors of the yeast RAM network, pilot screen, dse1pr::URA3 reporter, 5-FOA selection (AID 869);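 further: 0% = DMSO wells with no growth and 100% = 10 µM 1-NA-PP1 with full growth; RAM network block rescues cells from 5-FOA so hits raise OD615 growth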; conditions: S. cerevisiae dse1pr::URA3 5-FOA growth, OD615, 2 d; at 10 µM; hits give high values; strain carries analog-sensitive mutant Cbk1 kinase
[7] = RAM signaling pathway blockade in yeast – S. cerevisiae, Pdr1DBD-CYC8 efflux-inhibited sensitized strain, primary screen (AID 1298;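 active means RAM network inhibition above 8.4% in each of two replicates, 3 SD over the compound average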;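 further: 0% = DMSO untreated cells without growth and 100% = 10 µM 1-NA-PP1 full growth; higher means more yeast growth rescued from 5-FOA killing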); conditions: S. cerevisiae cbk1-as DSE1-URA3 strain, 5-FOA growth OD615, 2 d; at 50 µM; hits give high values

COc1ccccc1OCC(=O)Nc1ccc(S(=O)(=O)N2CCCCCC2)cc1
inactive: growth inhibition [1] -10.1% | growth inhibition [2] -4.95% | viability increase [3] 0.4% | viability [4] 83.1% | viability [5] 82.1% | inhibition [6] 2.08% | RAM network inhibition [7] 10.1%

CCCCn1c(CN2CCOCC2)nc2c1c(=O)n(C)c(=O)n2C
inactive: growth inhibition [1] -1.51% | growth inhibition [2] -7.03% | viability increase [3] -1.72% | viability [4] 93.8% | viability [5] 89.6% | inhibition [6] 0.375% | RAM network inhibition [7] 2.4%

CCOC(=O)C(C)Sc1nnc(Cn2c(=O)sc3ccccc32)n1-c1ccccc1 (stereo not given)
inactive: growth inhibition [1] 2.42% | growth inhibition [2] -4.57% | viability increase [3] -0.22% | viability [4] 95.6% | viability [5] 92.6% | inhibition [6] 1.81% | RAM network inhibition [7] 0.1%

CCCCN(CC)CCNC(=O)c1cc2c(=O)n(C)c3ccccc3c2n1C
inactive: growth inhibition [1] 2.65% | growth inhibition [2] -6.07% | viability increase [3] -5.86% | viability [4] 49% | viability [5] 48.6% | inhibition [6] 0.8% | RAM network inhibition [7] 0.41%

N#CC1=C(N)OC2=C(C(=O)CCC2)C1c1ccsc1 (stereo not given)
inactive: growth inhibition [1] -7.86% | growth inhibition [2] -3.94% | viability increase [3] -1.81% | viability [4] 93.2% | viability [5] 103% | inhibition [6] 1.52% | RAM network inhibition [7] 4.01%

O=C(Cn1ncc2c1-c1ccccc1OC2)N(Cc1ccco1)C1CCCCC1
inactive: growth inhibition [1] 0.715% | growth inhibition [2] -5.62% | viability increase [3] -2.69% | viability [4] 78.5% | viability [5] 74.9% | inhibition [6] 2.08% | RAM network inhibition [7] 3.96%

Cc1ccc(S(=O)(=O)NCC(=O)N2CCC(C)CC2)cc1
inactive: growth inhibition [1] -17.5% | growth inhibition [2] -28.3% | viability increase [3] 0.72% | viability [4] 104% | viability [5] 107% | inhibition [6] 0.475% | RAM network inhibition [7] 4.08%

CC(C)Oc1cc(O)c2c(=O)c(-c3ccc(O)cc3)coc2c1
inactive: growth inhibition [1] -14.2% | growth inhibition [2] -15.1% | viability increase [3] -6.33% | viability [4] 79.8% | viability [5] 64.5% | inhibition [6] 0.605% | RAM network inhibition [7] -3.3%

CN(C)C(=O)N1CCC(C(=O)NCc2ccc(F)cc2)CC1
inactive: growth inhibition [1] 4.29% | growth inhibition [2] 9.94% | viability increase [3] -1.51% | viability [4] 104% | viability [5] 94.7% | inhibition [6] 0.865% | RAM network inhibition [7] 5.08%

COCc1cc(C)nc2sc(C(=O)N3CCN(c4ccccc4)CC3)c(N)c12
inactive: growth inhibition [1] -3.52% | growth inhibition [2] 2.86% | viability increase [3] -0.4% | viability [4] 89% | viability [5] 86.8% | inhibition [6] 1.76% | RAM network inhibition [7] 3.05%

COc1ccc(Cl)cc1NC(=O)c1nc2nc(C)cc(C(F)F)n2n1
inactive: growth inhibition [1] -3.76% | growth inhibition [2] -10.8% | viability increase [3] -4.12% | viability [4] 94.4% | viability [5] 88.4% | inhibition [6] 2.35% | RAM network inhibition [7] 2.1%

Cc1ccc(-c2nc(C#N)c(NCCN3CCCCC3)o2)cc1
inactive: growth inhibition [1] 12.4% | growth inhibition [2] -1.35% | viability increase [3] -3.34% | viability [4] 92.5% | viability [5] 92.5% | inhibition [6] 1.4% | RAM network inhibition [7] -1.13%

O=C(CCS(=O)(=O)c1cccs1)N1CCCC1
inactive: growth inhibition [1] -1.4% | growth inhibition [2] -7.61% | viability increase [3] -1.26% | viability [4] 94% | viability [5] 96.2% | inhibition [6] 2.58% | RAM network inhibition [7] 1.19%

O=C(Cn1cc2c(n1)CCCC2)N1CCCC1
inactive: growth inhibition [1] -1.5% | growth inhibition [2] 1.53% | viability increase [3] 0.07% | viability [4] 95.5% | viability [5] 96.6% | inhibition [6] 1.14% | RAM network inhibition [7] 4.6%

C=CCn1c(SCC(=O)N2CCOCC2)nc(O)c(Cc2ccccc2)c1=O
inactive: growth inhibition [1] -12.9% | growth inhibition [2] -8.77% | viability increase [3] 1.77% | viability [4] 99.4% | viability [5] 98.5% | inhibition [6] 1.49% | RAM network inhibition [7] 1.73%

COc1ccc(C(=O)Nc2ccc(S(=O)(=O)Nc3cc(C)nc(C)n3)cc2)c(OC)c1
inactive: growth inhibition [1] 6.9% | growth inhibition [2] -0.365% | viability increase [3] 0.28% | viability [4] 98.6% | viability [5] 95.8% | inhibition [6] 1.77% | RAM network inhibition [7] 3.78%

Cc1cc(CN2C(=O)c3ccccc3C2=O)cc(N2CCOCC2)c1
inactive: growth inhibition [1] -9.23% | growth inhibition [2] -10.3% | viability increase [3] -2.19% | viability [4] 95% | viability [5] 87.7% | inhibition [6] 0.76% | RAM network inhibition [7] 1.4%

CCOc1ccccc1NC(=O)C1CCC(CNc2c(N3CCOCC3)c(=O)c2=O)CC1 (stereo not given)
inactive: growth inhibition [1] 0.95% | growth inhibition [2] -1.83% | viability increase [3] -0.66% | viability [4] 108% | viability [5] 92.7% | inhibition [6] 1.43% | RAM network inhibition [7] 1.18%

COc1ccc(NC2c3ccccc3C(=O)N2c2cccnc2)cc1Cl (stereo not given)
inactive: growth inhibition [1] 4.54% | growth inhibition [2] 2.02% | viability increase [3] -2.35% | viability [4] 89.5% | viability [5] 80.4% | inhibition [6] 2.27% | RAM network inhibition [7] 0.67%

CCOC(=O)N1CCC(C(=O)Nc2ccc(OCC)cc2)CC1
inactive: growth inhibition [1] 5.44% | growth inhibition [2] -3.75% | viability increase [3] -1.27% | viability [4] 88% | viability [5] 93.9% | inhibition [6] 0.495% | RAM network inhibition [7] 6.44%

O=C(C1CCCCN1S(=O)(=O)c1ccc(F)cc1)N1CCN(c2ccccc2F)CC1 (stereo not given)
inactive: growth inhibition [1] -14.1% | growth inhibition [2] -8.47% | viability increase [3] -1.06% | viability [4] 80.8% | viability [5] 82.9% | inhibition [6] -0.01% | RAM network inhibition [7] 1.9%

Cn1c(Cn2c(=O)sc3ccccc32)nnc1SCC(=O)Nc1cccc(Cl)c1
inactive: growth inhibition [1] -3.44% | growth inhibition [2] -16.1% | viability increase [3] -0.83% | viability [4] 99.6% | viability [5] 98.8% | inhibition [6] 2.58% | RAM network inhibition [7] 2.23%

CC1Cc2nc(SCC(=O)Nc3nccs3)n(Cc3ccccc3)c(=O)c2S1 (stereo not given)
inactive: growth inhibition [1] 4.49% | growth inhibition [2] 8.66% | viability increase [3] -2.23% | viability [4] 94.8% | viability [5] 88.4% | inhibition [6] 2.21% | RAM network inhibition [7] 3.83%

CCN1CCN(Cc2nc3c(c(=O)n(C)c(=O)n3C)n2Cc2ccc(Cl)cc2Cl)CC1
inactive: growth inhibition [1] -9.72% | growth inhibition [2] -16.2% | viability increase [3] -3.62% | viability [4] 99.1% | viability [5] 98.8% | inhibition [6] 0.615% | RAM network inhibition [7] 1.52%

CN1CCN(S(=O)(=O)c2cccc(S(=O)(=O)c3ccc(Cl)c(Cl)c3)c2)CC1
inactive: growth inhibition [1] -1.71% | growth inhibition [2] -7.33% | viability increase [3] -2.58% | viability [4] 91.1% | viability [5] 83.7% | inhibition [6] 0.59% | RAM network inhibition [7] 4.5%

O=C(Cn1cnc2c(cnn2-c2ccc(Cl)cc2)c1=O)NC1CCCCC1
inactive: growth inhibition [1] -1.74% | growth inhibition [2] 6.22% | viability increase [3] -3.89% | viability [4] 91.3% | viability [5] 91.7% | inhibition [6] 3.79% | RAM network inhibition [7] 2.4%

CC(Oc1ccc(Cl)cc1Cl)C(=O)Nc1ccncc1 (stereo not given)
inactive: growth inhibition [1] -13.3% | growth inhibition [2] -9.66% | viability increase [3] -6.03% | viability [4] 54.9% | viability [5] 54.2% | inhibition [6] 1.19% | RAM network inhibition [7] 2.04%

COCCNC(=O)CS(=O)(=O)Cc1nc(-c2ccc(C)cc2)oc1C
inactive: growth inhibition [1] -7.2% | growth inhibition [2] -29% | viability increase [3] -0.43% | viability [4] 95.1% | viability [5] 95.3% | inhibition [6] -0.325% | RAM network inhibition [7] 3.68%

CCCCC(CC)CNC(=O)CCS(=O)(=O)c1cccc2nsnc12 (stereo not given)
inactive: growth inhibition [1] -14.8% | growth inhibition [2] -21.5% | viability increase [3] -2.97% | viability [4] 85.7% | viability [5] 91.7% | inhibition [6] 3.19% | RAM network inhibition [7] 4.78%

O=C(NCCCc1ccccc1)C1CCN(c2nnc(-n3cccc3)s2)CC1
inactive: growth inhibition [1] -1.03% | growth inhibition [2] 0.98% | viability increase [3] 3.79% | viability [4] 93.3% | viability [5] 97% | inhibition [6] 0.175% | RAM network inhibition [7] 5.38%

CCOC(=O)CSc1nc2c(c(=O)n1-c1ccc(OC)cc1)SCC2
inactive: growth inhibition [1] -4.98% | growth inhibition [2] -0.425% | viability increase [3] 0.37% | viability [4] 99.5% | viability [5] 98.6% | inhibition [6] 1.04% | RAM network inhibition [7] 7.6%

CCNS(=O)(=O)c1ccc(NC(=O)c2cccnc2)cc1
inactive: growth inhibition [1] 1.24% | growth inhibition [2] 8.7% | viability increase [3] 0.48% | viability [4] 95% | viability [5] 99.6% | inhibition [6] 1.61% | RAM network inhibition [7] 6.74%

Cc1cc(C(=O)N2CCN(S(C)(=O)=O)CC2)sc1-c1ccccc1
inactive: growth inhibition [1] -7.32% | growth inhibition [2] 3.48% | viability increase [3] -2.61% | viability [4] 94.9% | viability [5] 94% | inhibition [6] 3.19% | RAM network inhibition [7] 6.22%

Cn1cccc1Cc1nnc(SCC(=O)NCCc2ccccc2)n1-c1ccc(F)cc1
inactive: growth inhibition [1] -6.41% | growth inhibition [2] 5.7% | viability increase [3] -2.38% | viability [4] 93.7% | viability [5] 93.3% | inhibition [6] 2.35% | RAM network inhibition [7] 5.42%

CCOc1ccccc1C1CC(c2ccccc2)Nc2nc(N)nn21 (stereo not given)
inactive: growth inhibition [1] -1.36% | growth inhibition [2] 8.93% | viability increase [3] -1.31% | viability [4] 97.2% | viability [5] 88.2% | inhibition [6] 2.27% | RAM network inhibition [7] 2.72%
